The results in this text go back to ChEMBL document CHEMBL2331195, “Lahorenoic acids A-C, ortho-dialkyl-substituted aromatic acids from the biocontrol strain Pseudomonas aurantiaca PB-St2” (J Nat Prod, 2013).

The subject of one experiment is MCF7. Nature of the experiment: Solid tumor cytotoxicity against human MCF7 cells assessed as inhibition of cell colony formation by disc diffusion soft-agar colony formation assay. The format is functional, cell-based. The procedure, abridged:
(§1)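 Cells plated in soft agar; compound dissolved in 250 μL DMSO, 15 μL applied to a cellulose disc on the plate; after incubation, colony-inhibition zone measured from disc edge to colony growth in zone units (200 zu = 6 mm); solid-tumour selectivity judged as ≥250 zu difference versus leukemia or normal CFU-GM cells.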
A general note: Agar diffusion results depend on both activity and mobility in agar.

The test system of experiment [1] is Mycobacterium tuberculosis. The experiment in a line: Antituberculosis activity against Mycobacterium tuberculosis H37Rv […] incubated for 7 days by Alamar blue assay. In kind it is functional. The procedure, abridged: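 Virulent H37Rv (ATCC 27294) in 96-well plate; compounds from 10 mg/mL DMSO stock, 2-fold dilutions from top 100 μg/mL (1% v/v DMSO final); 7 days at 37 °C; growth by Alamar Blue fluorescence; MIC = lowest concentration giving ≥90% fluorescence inhibition versus untreated bacteria; rifampicin and isoniazid positive controls, 1% DMSO negative control.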
(In general: Alamar Blue is a resazurin reagent that responds to reducing activity.)

Experiment [2] deals with Arthrobacter crystallopoietes. Nature of the experiment: Antibacterial activity against Arthrobacter crystallopoietes DSM 20117 assessed as inhibition of visible bacterial growth after 24 hrs. In kind it is functional. The conditions noted are these: Crystallibacter crystallopoietes. The procedure, abridged:
(§2)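 Broth microdilution MIC using 2-fold serial dilutions. A. crystallopoietes DSM 20117 was grown in tryptic soy broth, and B. cereus in half-concentrated Mueller–Hinton broth. Final inoculum was 10^5 CFU per well. After 24 h at 37 °C, the MIC was read as the lowest concentration with no visible growth. Values are means of three independent determinations.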

In the next experiment the test system is H125. The experiment in a line: Solid tumor cytotoxicity against human H125 cells assessed as inhibition of cell colony formation by disc diffusion soft-agar colony formation assay. The format is functional, cell-based. The procedure, abridged: as §1
A further experiment relates to HCT-116. The experiment in a line: Cytotoxicity against human HCT116 cells assessed as growth inhibition after 5 days by hemocytometry. The format is cell-based. The procedure, abridged: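 HCT-116 cells were seeded at 5 × 10^4 cells/T25 flask in serum medium with 1% penicillin–streptomycin and 1% glutamine, at 37 °C and 5% CO2. Compound at various concentrations was added on day 3, followed by 120 h incubation. Cells were trypsinized, washed and resuspended in HBSS, then hemocytometer-counted. Counts were normalized to untreated control, and IC50 was derived by nonlinear regression.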

The nature of experiment [3]: Antifungal activity against Colletotrichum falcatum assessed as inhibition of mycelial growth at 100 ug/disc incubated for 10 to 15 days at 25 degC. The format is functional. The procedure, abridged: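 Four C. falcatum strains from local sugar cane varieties (BF166, C01148, CP77400, SPF234) on potato dextrose agar; mycelial plug at plate centre, compound-loaded air-dried filter discs (25–200 μg, in methanol, chloroform or DMSO) placed 2 cm away; 10–15 days at 25 °C; zone of mycelial inhibition around disc; solvent discs as negative controls; three repeats in duplicate.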

The subject of another experiment is Bacillus cereus. Nature of the experiment: Antibacterial activity against Bacillus cereus assessed as inhibition of visible bacterial growth after 24 hrs. The format is functional. The procedure, abridged: as §2
For the next experiment, the system named is LNCaP. Nature of the experiment: Solid tumor cytotoxicity against human LNCAP cells assessed as inhibition of cell colony formation by disc diffusion soft-agar colony formation assay. The format is functional, cell-based. The procedure, abridged: as §1

≈ marks a conversion by molar mass, not a printed value. Calls of active or inactive are those of the source.

Usually MIC90 stands for an inhibitory concentration at the 90% level, which refers to growth in some studies and to a panel of isolates in others. What is called MIC is the smallest concentration in the dilution series that meets the test's criterion for growth inhibition. As a reminder, the IC50 is the midpoint of a concentration-inhibition curve. For the molecule `Oc1ccc2nc3ccccc3nc2c1`, the “inhibition zone (IZ)” value (in the experiment with MCF7; with H125; in experiment [3]; in the experiment on LNCaP) was “inactive” throughout. For the same molecule, in experiment [1], the MIC90 entry is “inactive”. Moreover, the MIC result (in experiment [2]; in the experiment on Bacillus cereus) was “inactive” in each case. For the same molecule, the IC50 entry with HCT-116 (hct-116) is given as “Non-toxic”.

In experiment [1] (H37Rv ATCC 27292, 168 h), `COC(=O)CCCCCc1ccccc1/C=C/C(C)=O` [LAHORENOIC ACID B] showed an MIC90 of 49.5 µg/mL (≈ 180 µM). Also, in the experiment with HCT-116 (hct-116), the IC50 entry is on record as “Non-toxic”.

For the molecule `O=C(O)c1cccc2nc3ccccc3nc12` [PHENAZINE-1-CARBOXYLIC ACID], the “inhibition zone (IZ)” value in the experiment on MCF7, in the experiment with H125 and in the experiment on LNCaP was “Active” in each case. The MIC90 in experiment [1] (H37Rv ATCC 27292, 168 h) stood at 32.9 µg/mL (≈ 147 µM). In addition, the IC50 with HCT-116 (Homo sapiens, HCT-116, 120 h, read-out: IC50) worked out at 15.6 µM. In experiment [3], the inhibition zone (IZ) is 2 mm.

With `Oc1ccc2nc3ccc(O)cc3nc2c1`, the MIC was found to be 25 µg/mL (≈ 118 µM) in experiment [2] (DSM 20117, 24 h) and 25 µg/mL (≈ 118 µM) with Bacillus cereus. Further, the IC50 result in the experiment on HCT-116 (hct-116) was “Non-toxic”. Moreover, the “inhibition zone (IZ)” value in experiment [3] is “inactive”.
